Data published in ChEMBL document CHEMBL4229415, “Design, synthesis and biological evaluation of novel series of 2H-benzo[b][1,4]oxazin-3(4H)-one and 2H-benzo[b][1,4]oxazine scaffold derivatives as PI3Kα inhibitors” (Bioorg Med Chem, 2018).

Assays:
HCT-116 = assay: Antiproliferative activity against human HCT116 cells after 72 hrs by SRB assay; type: functional, cell-based; settings: HCT-116, 72 h
MDA-MB-231 = assay: Antiproliferative activity against human MDA-MB-231 cells after 72 hrs by SRB assay; type: functional, cell-based; settings: MDA-MB-231, 72 h
SNU-638 = assay: Antiproliferative activity against human SNU638 cells after 72 hrs by SRB assay; type: functional, cell-based; settings: SNU-638, 72 h
[1] = molecular target: T1, Phosphatidylinositol 4,5-bisphosphate 3-kinase catalytic subunit alpha isoform (Homo sapiens, UniProt P42336); assay: Inhibition of recombinant human PI3K-alpha using PIP2:3PS as substrate preincubated for 15 mins followed by ATP addition measured after 1 hr by ADP-Glo assay
T1 sequence (P42336 whole entry, canonical isoform): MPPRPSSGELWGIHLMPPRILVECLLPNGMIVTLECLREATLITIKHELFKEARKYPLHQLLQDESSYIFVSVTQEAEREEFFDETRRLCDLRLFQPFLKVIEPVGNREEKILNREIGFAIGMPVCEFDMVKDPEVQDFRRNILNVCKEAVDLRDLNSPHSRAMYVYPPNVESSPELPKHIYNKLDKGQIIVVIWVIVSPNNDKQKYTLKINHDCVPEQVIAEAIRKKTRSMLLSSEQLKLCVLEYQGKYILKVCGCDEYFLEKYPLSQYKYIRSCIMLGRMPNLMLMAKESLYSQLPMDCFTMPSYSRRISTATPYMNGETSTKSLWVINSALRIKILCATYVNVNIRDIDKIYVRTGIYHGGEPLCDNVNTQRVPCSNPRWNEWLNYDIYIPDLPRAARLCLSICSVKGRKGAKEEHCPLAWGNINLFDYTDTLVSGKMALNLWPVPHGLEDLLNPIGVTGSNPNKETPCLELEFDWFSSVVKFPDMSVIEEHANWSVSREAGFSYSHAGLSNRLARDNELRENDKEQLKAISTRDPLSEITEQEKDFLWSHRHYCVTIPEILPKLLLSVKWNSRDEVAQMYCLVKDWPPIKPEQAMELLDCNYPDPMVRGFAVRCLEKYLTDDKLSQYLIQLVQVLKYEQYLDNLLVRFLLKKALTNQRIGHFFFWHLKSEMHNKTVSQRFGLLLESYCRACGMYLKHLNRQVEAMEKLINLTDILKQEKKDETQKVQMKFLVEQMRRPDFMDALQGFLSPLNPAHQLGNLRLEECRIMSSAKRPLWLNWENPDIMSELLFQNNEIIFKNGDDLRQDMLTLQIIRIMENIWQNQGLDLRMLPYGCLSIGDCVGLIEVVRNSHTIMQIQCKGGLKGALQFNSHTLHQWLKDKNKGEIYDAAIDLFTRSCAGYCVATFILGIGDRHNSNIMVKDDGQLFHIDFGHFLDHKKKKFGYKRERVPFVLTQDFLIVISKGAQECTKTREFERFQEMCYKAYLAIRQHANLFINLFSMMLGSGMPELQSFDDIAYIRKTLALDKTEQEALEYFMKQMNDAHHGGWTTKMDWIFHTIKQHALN
Procedure, shortened: (§1)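 Luminescent ADP-production readout (PI3K-Glo Class I kit). Enzymes p110α/p85α, p110β/p85α, p120γ or p110δ/p85α diluted in reaction buffer with lipid substrate, preincubated with serially diluted compound 15 min at room temperature. ADP-Glo reagent 40 min, then detection reagent 40 min. IC50 by normalized nonlinear dose-response fit.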

[2] = molecular target: Phosphatidylinositol 4,5-bisphosphate 3-kinase catalytic subunit beta isoform (Homo sapiens, UniProt P42338); assay: Inhibition of recombinant human PI3K-beta using PIP2:3PS as substrate preincubated for 15 mins followed by ATP addition measured after 1 hr by ADP-Glo assay; procedure, shortened: as §1
Phosphatidylinositol 4,5-bisphosphate 3-kinase catalytic subunit beta isoform, sequence (P42338 whole entry, canonical isoform): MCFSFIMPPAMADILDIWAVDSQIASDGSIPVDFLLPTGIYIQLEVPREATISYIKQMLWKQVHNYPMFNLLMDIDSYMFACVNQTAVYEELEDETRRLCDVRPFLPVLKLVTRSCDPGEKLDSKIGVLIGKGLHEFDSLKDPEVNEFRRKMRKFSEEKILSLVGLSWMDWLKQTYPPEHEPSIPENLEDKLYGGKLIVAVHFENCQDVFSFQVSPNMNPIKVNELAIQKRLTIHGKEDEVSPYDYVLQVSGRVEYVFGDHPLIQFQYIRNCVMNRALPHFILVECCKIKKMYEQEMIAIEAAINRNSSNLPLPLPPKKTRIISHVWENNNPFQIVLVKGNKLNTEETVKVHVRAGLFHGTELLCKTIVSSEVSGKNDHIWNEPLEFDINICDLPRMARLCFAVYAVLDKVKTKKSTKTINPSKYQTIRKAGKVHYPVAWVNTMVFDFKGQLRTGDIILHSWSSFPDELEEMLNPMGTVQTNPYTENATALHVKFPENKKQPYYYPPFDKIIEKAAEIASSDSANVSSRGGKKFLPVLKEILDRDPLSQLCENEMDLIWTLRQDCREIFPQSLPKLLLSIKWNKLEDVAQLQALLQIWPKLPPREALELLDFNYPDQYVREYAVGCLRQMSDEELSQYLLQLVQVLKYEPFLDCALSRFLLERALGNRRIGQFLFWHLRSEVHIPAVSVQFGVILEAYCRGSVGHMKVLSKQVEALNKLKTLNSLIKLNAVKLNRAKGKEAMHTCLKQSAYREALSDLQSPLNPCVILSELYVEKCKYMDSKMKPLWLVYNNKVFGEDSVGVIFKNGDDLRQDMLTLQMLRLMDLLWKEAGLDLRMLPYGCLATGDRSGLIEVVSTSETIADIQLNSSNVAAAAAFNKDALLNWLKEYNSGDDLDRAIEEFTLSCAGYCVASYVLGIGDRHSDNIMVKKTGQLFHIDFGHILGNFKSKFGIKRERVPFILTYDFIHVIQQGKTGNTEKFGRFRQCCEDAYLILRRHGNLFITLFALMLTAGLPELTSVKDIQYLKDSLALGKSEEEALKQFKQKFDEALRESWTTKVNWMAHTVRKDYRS

[3] = molecular target: Phosphatidylinositol 4,5-bisphosphate 3-kinase catalytic subunit gamma isoform (Homo sapiens, UniProt P48736); assay: Inhibition of recombinant human PI3K-gamma using PIP2:3PS as substrate preincubated for 15 mins followed by ATP addition measured after 1 hr by ADP-Glo assay; procedure, shortened: as §1
Phosphatidylinositol 4,5-bisphosphate 3-kinase catalytic subunit gamma isoform, sequence (P48736 whole entry, canonical isoform): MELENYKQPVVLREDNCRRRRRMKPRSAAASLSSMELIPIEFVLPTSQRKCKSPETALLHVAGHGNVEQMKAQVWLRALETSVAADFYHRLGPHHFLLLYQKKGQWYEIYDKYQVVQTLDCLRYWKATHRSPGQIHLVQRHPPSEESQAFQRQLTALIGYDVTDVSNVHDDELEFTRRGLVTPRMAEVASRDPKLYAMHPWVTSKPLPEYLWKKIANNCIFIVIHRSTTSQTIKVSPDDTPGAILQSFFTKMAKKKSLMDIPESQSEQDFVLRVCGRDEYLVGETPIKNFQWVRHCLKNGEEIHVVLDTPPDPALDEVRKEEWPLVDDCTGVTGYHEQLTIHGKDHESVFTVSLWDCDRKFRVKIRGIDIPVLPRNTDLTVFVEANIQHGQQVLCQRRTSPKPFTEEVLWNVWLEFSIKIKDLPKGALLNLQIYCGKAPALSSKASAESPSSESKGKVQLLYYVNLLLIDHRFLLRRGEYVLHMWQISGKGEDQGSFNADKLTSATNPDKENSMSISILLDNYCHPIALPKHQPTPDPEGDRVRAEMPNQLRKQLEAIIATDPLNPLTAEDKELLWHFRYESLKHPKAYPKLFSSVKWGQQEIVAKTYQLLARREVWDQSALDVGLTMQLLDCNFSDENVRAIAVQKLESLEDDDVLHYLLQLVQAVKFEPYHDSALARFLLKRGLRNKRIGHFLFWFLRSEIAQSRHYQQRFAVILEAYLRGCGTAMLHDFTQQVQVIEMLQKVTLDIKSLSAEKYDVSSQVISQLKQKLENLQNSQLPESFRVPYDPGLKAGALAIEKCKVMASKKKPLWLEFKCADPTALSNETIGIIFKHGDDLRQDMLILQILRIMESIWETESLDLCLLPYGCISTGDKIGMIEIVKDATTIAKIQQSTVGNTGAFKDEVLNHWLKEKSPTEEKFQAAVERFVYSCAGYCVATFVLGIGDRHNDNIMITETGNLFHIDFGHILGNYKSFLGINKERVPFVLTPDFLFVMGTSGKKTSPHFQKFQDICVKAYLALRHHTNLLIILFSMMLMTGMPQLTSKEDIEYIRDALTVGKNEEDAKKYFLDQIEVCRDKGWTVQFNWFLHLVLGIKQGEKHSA

Homo sapiens [4] = organism: Homo sapiens; assay: Selectivity ratio of IC50 for recombinant human PI3K-beta to IC50 for recombinant human PI3K-alpha
Procedure, shortened: (§2)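 Ratios derived from isoform IC50 values obtained in the ADP-Glo lipid-kinase assay: each enzyme preincubated 15 min with compound and lipid substrate, reaction started with ATP (250 µM stock), 1 h at room temperature, luminescence read and IC50 fitted by normalized nonlinear regression.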

Homo sapiens [5] = organism: Homo sapiens; assay: Selectivity ratio of IC50 for recombinant human PI3K-gamma to IC50 for recombinant human PI3K-alpha; procedure, shortened: as §2
MRC5 = assay: Antiproliferative activity against human MRC5 cells after 72 hrs by SRB assay; type: cell-based; settings: MRC5, 72 h
Procedure, shortened: (§3)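 Normal human cells (MRC5, HUVEC) exposed to graded compound concentrations for 72 h at 37 °C, 5% CO2, fixed with 10% TCA and stained by SRB. IC50 obtained by non-linear regression of percent growth against concentration.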

HUVEC = assay: Antiproliferative activity against HUVEC after 72 hrs by SRB assay; type: cell-based; settings: Homo sapiens; procedure, shortened: as §3
[6] = molecular target: T2, Phosphatidylinositol 4,5-bisphosphate 3-kinase catalytic subunit delta isoform (Homo sapiens, UniProt O00329); assay: Inhibition of recombinant human PI3K-delta using PIP2:3PS as substrate preincubated for 15 mins followed by ATP addition measured after 1 hr by ADP-Glo assay; procedure, shortened: as §1
T2 sequence (O00329 whole entry): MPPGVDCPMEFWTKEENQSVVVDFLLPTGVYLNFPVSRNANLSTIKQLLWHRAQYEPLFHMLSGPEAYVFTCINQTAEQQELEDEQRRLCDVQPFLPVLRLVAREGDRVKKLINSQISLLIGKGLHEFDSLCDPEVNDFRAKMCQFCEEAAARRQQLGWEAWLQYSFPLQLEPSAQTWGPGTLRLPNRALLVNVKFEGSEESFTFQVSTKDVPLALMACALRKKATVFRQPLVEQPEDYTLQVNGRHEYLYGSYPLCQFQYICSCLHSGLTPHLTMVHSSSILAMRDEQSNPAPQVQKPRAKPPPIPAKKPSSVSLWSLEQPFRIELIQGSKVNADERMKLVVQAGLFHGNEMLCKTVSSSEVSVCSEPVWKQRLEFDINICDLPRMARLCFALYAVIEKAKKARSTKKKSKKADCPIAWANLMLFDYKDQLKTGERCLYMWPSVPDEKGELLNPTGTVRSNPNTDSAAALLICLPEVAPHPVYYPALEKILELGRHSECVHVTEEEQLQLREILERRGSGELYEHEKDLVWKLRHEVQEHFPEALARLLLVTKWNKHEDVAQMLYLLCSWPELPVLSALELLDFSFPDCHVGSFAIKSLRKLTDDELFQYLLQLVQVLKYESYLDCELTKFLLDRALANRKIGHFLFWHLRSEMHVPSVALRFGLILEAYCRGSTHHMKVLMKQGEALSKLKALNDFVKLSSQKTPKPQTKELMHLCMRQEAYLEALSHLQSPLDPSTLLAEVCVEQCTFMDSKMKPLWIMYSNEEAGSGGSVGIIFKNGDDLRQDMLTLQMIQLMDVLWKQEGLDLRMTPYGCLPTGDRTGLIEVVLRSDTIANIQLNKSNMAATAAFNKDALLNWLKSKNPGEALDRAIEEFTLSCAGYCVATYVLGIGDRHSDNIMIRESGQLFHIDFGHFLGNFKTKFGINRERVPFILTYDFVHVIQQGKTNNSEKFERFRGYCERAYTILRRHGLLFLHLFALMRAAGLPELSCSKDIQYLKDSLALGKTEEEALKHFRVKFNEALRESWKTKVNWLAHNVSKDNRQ

Homo sapiens [7] = organism: Homo sapiens; assay: Selectivity ratio of IC50 for recombinant human PI3K-delta to IC50 for recombinant human PI3K-alpha; procedure, shortened: as §2
[8] = molecular target: T1, Phosphatidylinositol 4,5-bisphosphate 3-kinase catalytic subunit alpha isoform; assay: Inhibition of PI3K-alpha in human HCT116 cells assessed as reduction in Akt phosphorylation at Thr-308 residue by Western blot analysis; type: cell-based
Procedure, shortened: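 Equal protein amounts separated by 10% SDS-PAGE, transferred to PVDF, probed with the indicated antibodies; β-actin as internal control.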

Row | Compound | IC50 (HCT-116) | IC50 (MDA-MB-231) | IC50 (SNU-638) | also measured
1 | CCCCS(=O)(=O)Nc1cc(-c2ccc3c(c2)N(CCC(=O)N2CCOCC2)C(=O)CO3)cnc1OC | 23.5 µM | 43.8 µM | 41.9 µM | –
2 | CCCCS(=O)(=O)Nc1cc(-c2ccc3c(c2)N(CCCn2ccccc2=O)C(=O)CO3)cnc1OC | 42.6 µM | 47.9 µM | 44.3 µM | –
3 | CCCCS(=O)(=O)Nc1cc(-c2ccc3c(c2)N(CCCn2cccn2)C(=O)CO3)cnc1OC | 33.6 µM | 37.9 µM | 36.2 µM | –
4 | CCCCS(=O)(=O)Nc1cc(-c2ccc3c(c2)N(CCN2CCOCC2)C(=O)CO3)cnc1OC | 15.8 µM | 19.5 µM | 20.4 µM | –
5 | CCCCS(=O)(=O)Nc1cc(-c2ccc3c(c2)N(CCCN(CC)CC)C(=O)CO3)cnc1OC | 14.6 µM | 13.8 µM | 17.6 µM | –
6 | CCCCS(=O)(=O)Nc1cc(-c2ccc3c(c2)N(CCCn2ccnc2)C(=O)CO3)cnc1OC | 32.9 µM | 40.4 µM | 32.7 µM | –
7 | CCCCS(=O)(=O)Nc1cc(-c2ccc3c(c2)N(CCCN(C)C)C(=O)CO3)cnc1OC | 8.43 µM | 9.35 µM | 8.97 µM | –
8 | CCCCS(=O)(=O)Nc1cc(-c2ccc3c(c2)N(Cc2ccncc2)C(=O)CO3)cnc1OC | 41.4 µM | 37.9 µM | 46.5 µM | –
9 | Cn1c(=O)n(-c2ccc(C(C)(C)C#N)cc2)c2c3cc(-c4cnc5ccccc5c4)ccc3ncc21 [DACTOLISIB] | – | 0.56 µM | – | –
10 | COc1ncc(-c2ccc3c(c2)N(CCN2CCOCC2)C(=O)CO3)cc1NS(=O)(=O)c1ccc(F)cc1F | 2.4 µM | 1.82 µM | 2.38 µM | –

Continued, in another order:

Row | IC50 (HCT-116) | IC50 (MDA-MB-231) | IC50 (SNU-638) | Compound | also measured
11 | 1.24 µM | 4.98 µM | 7.84 µM | COc1ncc(-c2ccc3c(c2)N(Cc2ccc(F)cc2)C(=O)CO3)cc1NS(=O)(=O)c1ccc(F)cc1F | –
12 | 6.18 µM | 8.26 µM | 7.39 µM | COc1ncc(-c2ccc3c(c2)N=C(N2CCN(CCO)CC2)CO3)cc1NS(=O)(=O)c1ccc(F)cc1F | –
13 | 0.58 µM | 0.49 µM | 0.52 µM | COc1ncc(-c2ccc3c(c2)N(CCCN2CCOCC2)C(=O)CO3)cc1NS(=O)(=O)c1ccc(F)cc1F | IC50 [1]: 26.7 nM; IC50 [2]: 382 nM; IC50 [3]: 185 nM; Ratio IC50 (Homo sapiens [4]): 14.3; Ratio IC50 (Homo sapiens [5]): 7; IC50 (MRC5): 32.8 µM; IC50 (HUVEC): 15.6 µM; IC50 [6]: 425 nM; Ratio IC50 (Homo sapiens [7]): 15.9; inhibition [8]: Dose-dependent effect
14 | 4.23 µM | 12.4 µM | 6.76 µM | COc1ncc(-c2ccc3c(c2)N(CCCn2ccccc2=O)C(=O)CO3)cc1NS(=O)(=O)c1ccc(F)cc1F | –
15 | 14.5 µM | 17.2 µM | 21.4 µM | CCOC(=O)CN1CCN(C2=Nc3cc(-c4cnc(OC)c(NS(=O)(=O)c5ccc(F)cc5F)c4)ccc3OC2)CC1 | –
16 | 3.18 µM | 3.26 µM | 5.77 µM | COc1ncc(-c2ccc3c(c2)N(CCC(=O)N2CCOCC2)C(=O)CO3)cc1NS(=O)(=O)c1ccc(F)cc1F | –
17 | 2.22 µM | 5.49 µM | 6.96 µM | COc1ncc(-c2ccc3c(c2)N(Cc2ccncc2)C(=O)CO3)cc1NS(=O)(=O)c1ccc(F)cc1F | –
18 | 4.62 µM | 4.23 µM | 5.01 µM | CCCCS(=O)(=O)Nc1cc(-c2ccc3c(c2)N(CCCN2CCOCC2)C(=O)CO3)cnc1OC | –
19 | 3.26 µM | 4.78 µM | 4.97 µM | COc1ncc(-c2ccc3c(c2)N=C(N2CCN(CCCO)CC2)CO3)cc1NS(=O)(=O)c1ccc(F)cc1F | –
20 | 18.6 µM | 22.8 µM | 24.9 µM | COC(=O)CCN1CCN(C2=Nc3cc(-c4cnc(OC)c(NS(=O)(=O)c5ccc(F)cc5F)c4)ccc3OC2)CC1 | –
